Measurements from ChEMBL document CHEMBL2146407, “Development of erlotinib derivatives as CIP2A-ablating agents independent of EGFR activity” (Bioorg Med Chem, 2012).
pIC50: −log10 of the molar value. Calls of active or inactive are those of the source. The rule behind the calls is not given here.

Tests used:
[1] = molecular target: Protein CIP2A (Homo sapiens) (UniProt Q8TCG1); assay: Inhibition of CIP2A in human SKHEP1 cells at 5 uM after 30 hrs by Western blot analysis; assay type: cell-based; details: SK-HEP1
How it was run: (§1)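 SK-Hep-1 cells (3 × 10^5 per 60 mm dish) were exposed to 5 μM for 30 h. Lysates were loaded at 40 μg per lane and immunoblotted for CIP2A, phospho-Akt, PARP and actin.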

[2] = molecular target: Protein CIP2A (Homo sapiens) (UniProt Q8TCG1); assay: Inhibition of CIP2A-mediated PP2A-dependent AKT phosphorylation in human SKHEP1 cells at 5 uM after 30 hrs by Western blot analysis; assay type: cell-based; details: SK-HEP1; how it was run: as §1
SK-HEP1 [3] = assay: Induction of apoptosis in human SKHEP1 cells assessed as increase in PARP cleavage at 5 uM after 30 hrs by Western blot analysis; assay type: functional, cell-based; how it was run: as §1
SK-HEP1 [4] = assay: Cytotoxicity against human SKHEP1 cells assessed as cell death after 48 hrs by MTT assay; assay type: functional, cell-based; details: SK-HEP1, 48 h
How it was run: (§2)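 MTT read-out in SK-Hep-1 cells kept in DMEM with 10% FBS, penicillin/streptomycin and amphotericin B at 37 °C under 5% CO2. Reduced dye solubilized in DMSO and absorbance read at 570 nm. The concentration giving 50% growth inhibition was interpolated from dose–response curves.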

SK-HEP1 [5] = assay: Inhibition of CIP2A expression in human SKHEP1 cells at 20 uM after 24 hrs by Western blot analysis; assay type: functional, cell-based
How it was run: (§3)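 SK-Hep-1 cells (3 × 10^5 per 60 mm dish) were treated 24 h, in the primary screen at 20 μM. Lysates were loaded at 40 μg per lane and blotted for CIP2A against actin.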

SK-HEP1 [6] = assay: Cytotoxicity against human SKHEP1 cells assessed as growth inhibition after 48 hrs by MTT assay; assay type: functional, cell-based; details: SK-HEP1, 48 h; how it was run: as §2
[7] = molecular target: T1, Epidermal growth factor receptor (Homo sapiens, UniProt P00533); assay: Inhibition of EGFR phosphorylation in human PC9 cells at 2 uM after 24 hrs by Western blot analysis; assay type: cell-based; details: PC-9
How it was run: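 PC9 cells (3 × 10^5 per 60 mm dish), grown in DMEM with 10% FBS at 37 °C and 5% CO2, were treated 24 h at 2 μM. Lysates were loaded at 40 μg per lane and immunoblotted for EGFR phosphorylation.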

SK-HEP1 [8] = assay: Inhibition of CIP2A expression in human SKHEP1 cells after 24 hrs by Western blot analysis; assay type: functional, cell-based; how it was run: as §3
SK-HEP1 [9] = assay: Induction of apoptosis in human SKHEP1 cells assessed as accumulation at sub-G1 phase at 5 uM after 24 hrs by propidium iodide staining based flow cytometry; assay type: functional, cell-based
How it was run: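 SK-Hep-1 cells were treated 24 h at 5 μM, then trypsinized, pelleted, washed in PBS and stained with propidium iodide. Apoptotic cells were counted by flow cytometry as the sub-G1 fraction. Mean of n = 3 with SD; P <0.05 taken as significant.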

SK-HEP1 [10] = assay: Induction of apoptosis in human SKHEP1 cells assessed as DNA fragmentation at 5 uM after 24 hrs by ELISA; assay type: functional, cell-based
How it was run: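 DNA fragmentation was measured in SK-Hep-1 cells after 24 h of exposure, using a cell death ELISA kit.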

[11] = molecular target: Protein CIP2A (Homo sapiens) (UniProt Q8TCG1); assay: Inhibition of CIP2A-mediated PP2A-dependent AKT phosphorylation in human SKHEP1 cells at 5 uM after 30 hrs by Western blot analysis in presence of okadaic acid; assay type: cell-based; details: SK-HEP1
SK-HEP1 [12] = assay: Cytotoxicity against human SKHEP1 cells assessed as cell death after 24 hrs by MTT assay
[13] = molecular target: T1, Epidermal growth factor receptor; assay: Inhibition of EGFR phosphorylation in human PC9 cells after 24 hrs by Western blot analysis; assay type: cell-based, PC-9

T1 sequence (P00533 whole entry): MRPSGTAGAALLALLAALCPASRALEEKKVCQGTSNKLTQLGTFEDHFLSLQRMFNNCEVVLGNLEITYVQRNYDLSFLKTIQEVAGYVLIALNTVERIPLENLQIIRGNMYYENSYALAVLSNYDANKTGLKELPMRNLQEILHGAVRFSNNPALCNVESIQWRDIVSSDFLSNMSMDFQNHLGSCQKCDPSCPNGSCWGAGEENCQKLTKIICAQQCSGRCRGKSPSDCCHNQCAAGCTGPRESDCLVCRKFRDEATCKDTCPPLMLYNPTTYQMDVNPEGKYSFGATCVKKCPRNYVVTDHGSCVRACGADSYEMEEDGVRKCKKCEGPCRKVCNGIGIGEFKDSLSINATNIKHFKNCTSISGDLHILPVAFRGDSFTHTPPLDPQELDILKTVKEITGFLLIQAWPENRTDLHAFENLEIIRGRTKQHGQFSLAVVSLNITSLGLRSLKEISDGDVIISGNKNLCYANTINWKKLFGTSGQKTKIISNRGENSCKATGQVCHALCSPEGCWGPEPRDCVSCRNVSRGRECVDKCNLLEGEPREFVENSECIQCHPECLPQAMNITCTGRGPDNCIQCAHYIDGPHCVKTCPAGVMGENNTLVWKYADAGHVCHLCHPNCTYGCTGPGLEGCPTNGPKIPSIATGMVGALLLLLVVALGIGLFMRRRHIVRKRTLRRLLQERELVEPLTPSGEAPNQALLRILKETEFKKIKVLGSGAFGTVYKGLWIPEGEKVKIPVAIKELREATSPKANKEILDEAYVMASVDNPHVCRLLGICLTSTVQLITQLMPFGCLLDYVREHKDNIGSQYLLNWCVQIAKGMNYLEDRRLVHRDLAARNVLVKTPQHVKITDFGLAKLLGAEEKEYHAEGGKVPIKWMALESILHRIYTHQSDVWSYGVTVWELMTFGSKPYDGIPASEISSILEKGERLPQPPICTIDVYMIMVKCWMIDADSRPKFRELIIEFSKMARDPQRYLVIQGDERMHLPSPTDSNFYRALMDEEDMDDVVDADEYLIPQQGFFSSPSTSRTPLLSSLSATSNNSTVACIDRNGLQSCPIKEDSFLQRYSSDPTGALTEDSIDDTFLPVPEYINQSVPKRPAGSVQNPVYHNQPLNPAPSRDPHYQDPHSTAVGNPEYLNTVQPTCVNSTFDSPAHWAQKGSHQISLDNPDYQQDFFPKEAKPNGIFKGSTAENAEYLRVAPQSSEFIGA

Compound | pIC50 (SK-HEP1 [4]) | inhibition (SK-HEP1 [5]) | other results
COc1cc2nc(Cl)nc(Nc3cccc(O)c3)c2cc1OC | < 4.40 |  | inhibition [1]: inactive; inhibition [2]: inactive; Activity (SK-HEP1 [3]): inactive
COc1cc2nc(Cl)nc(Nc3ccc(Cl)c(C(F)(F)F)c3)c2cc1OC | 5.06 |  | 
FC(F)(F)c1cc(Nc2ccnc(Cl)n2)ccc1Cl | < 4.40 | inactive | 
COc1cc2nc(Cl)nc(Nc3cc(C)ccc3F)c2cc1OC | < 4.40 |  | 
Clc1nccc(NCc2ccccc2)n1 | < 4.40 | inactive | 
COc1cc2nc(Cl)nc(Nc3ccc(Oc4ccccc4)cc3)c2cc1OC | 4.82 |  | 
Clc1cccc(Nc2ccnc(Cl)n2)c1 | < 4.40 | inactive | 
FC(F)(F)c1cc(Nc2ccnc(Nc3ccc(Cl)c(C(F)(F)F)c3)n2)ccc1Cl | 4.86 | Active | 
C#Cc1cccc(Nc2nc(Nc3cccc(Oc4ccc(C#N)cc4)c3)nc3cc(OC)c(OC)cc23)c1 |  | Active | pIC50 (SK-HEP1 [6]): 5.41
C#Cc1cccc(Nc2nc(Nc3ccc(Oc4ccccc4)cc3)nc3cc(OC)c(OC)cc23)c1 |  | Active | inhibition [7]: inactive; inhibition (SK-HEP1 [8]): Dose-dependent effect; inhibition [1]: Active; inhibition [2]: Active; Activity (SK-HEP1 [3]): Active; Activity (SK-HEP1 [9]): Active; Activity (SK-HEP1 [10]): Active; inhibition [11]: inactive; pIC50 (SK-HEP1 [6]): 5.55; Activity (SK-HEP1 [12]): Dose-dependent effect
Clc1nccc(Nc2ccc(Oc3ccccc3)cc2)n1 | < 4.40 | inactive | 
C#Cc1cccc(N(C)c2nc(Cl)nc3cc(OC)c(OC)cc23)c1 | 4.91 |  | 
COc1cc2nc(Cl)nc(NCc3ccccc3)c2cc1OC | 4.70 |  | 
C#Cc1cccc(Nc2ccnc(Cl)n2)c1 | < 4.40 | inactive | 
COc1cc2nc(Cl)nc(Nc3cccc(Cl)c3)c2cc1OC | 4.78 |  | 
C#Cc1cccc(Nc2nc(NCc3ccccc3)nc3cc(OC)c(OC)cc23)c1 |  | Active | inhibition [7]: inactive; inhibition [1]: Active; inhibition [2]: Active; Activity (SK-HEP1 [3]): Active; Activity (SK-HEP1 [9]): Active; Activity (SK-HEP1 [10]): Active; pIC50 (SK-HEP1 [6]): 5.55
C#Cc1cccc(Nc2nc(Cl)nc3cc(OC)c(OC)cc23)c1 |  |  | pIC50 [13]: < 5.10
C#Cc1cccc(Nc2nc(Nc3cc(C)ccc3F)nc3cc(OC)c(OC)cc23)c1 |  | Active | pIC50 (SK-HEP1 [6]): 5.35
COc1cc2nc(Cl)nc(Nc3ccc(O)c(C)c3)c2cc1OC | < 4.40 |  | 
C#Cc1cccc(Nc2nc(Nc3cccc(Cl)c3)nc3cc(OC)c(OC)cc23)c1 |  | Active | pIC50 (SK-HEP1 [6]): 5.15
C#Cc1cccc(Nc2nc(Nc3ccc(Cl)c(C(F)(F)F)c3)nc3cc(OC)c(OC)cc23)c1 |  | Active | pIC50 (SK-HEP1 [6]): 5.17
C#Cc1cccc(Nc2ccnc(Nc3cccc(C#C)c3)n2)c1 | 5.43 | Active | 
COc1cc2nc(Cl)nc(Nc3cccc(Oc4ccc(C#N)cc4)c3)c2cc1OC | < 4.40 |  | 
C#Cc1cccc(Nc2nc(Nc3ccc(Oc4ccc(C#N)cc4)cc3)nc3cc(OC)c(OC)cc23)c1 |  | Active | pIC50 (SK-HEP1 [6]): 4.84
